Bounds are passed on as bounds.

In data set [1] the test system is J774.A1. The data set is described as follows: Cytotoxicity against mouse J774.A1 cells assessed as reduction in cell viability at 10 uM measured after 5 hrs by Cell TiterGlo Luminescent assay relative to control. Format: cell-based. As to conditions: j774.a1, 5 h. In general terms: Cellular ATP, detected with luciferase, serves as a proxy for viable cell number.

The nature of data set [2]: Inhibition of Bordetella pertussis ACT by cell free assay. In a few lines:
(§1)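 Run cell-free on the bacterial enzyme, with the phosphono diphosphate forms (nucleoside triphosphate analogues) added directly rather than the bisamide prodrugs; an IC50 was obtained.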

Data set [3] in a line: Inhibition of Bordetella pertussis ACT exposed to mouse J774.A1 cells assessed as inhibition of ACT-induced cAMP accumulation cells pretreated for 5 hrs measured after 30 mins followed by enzyme addition by immunoassay. The format is cell-based.
The target in data set [4] is T1, Calmodulin-sensitive adenylate cyclase (Bacillus anthracis, UniProt P40136).
T1 sequence (P40136 whole entry): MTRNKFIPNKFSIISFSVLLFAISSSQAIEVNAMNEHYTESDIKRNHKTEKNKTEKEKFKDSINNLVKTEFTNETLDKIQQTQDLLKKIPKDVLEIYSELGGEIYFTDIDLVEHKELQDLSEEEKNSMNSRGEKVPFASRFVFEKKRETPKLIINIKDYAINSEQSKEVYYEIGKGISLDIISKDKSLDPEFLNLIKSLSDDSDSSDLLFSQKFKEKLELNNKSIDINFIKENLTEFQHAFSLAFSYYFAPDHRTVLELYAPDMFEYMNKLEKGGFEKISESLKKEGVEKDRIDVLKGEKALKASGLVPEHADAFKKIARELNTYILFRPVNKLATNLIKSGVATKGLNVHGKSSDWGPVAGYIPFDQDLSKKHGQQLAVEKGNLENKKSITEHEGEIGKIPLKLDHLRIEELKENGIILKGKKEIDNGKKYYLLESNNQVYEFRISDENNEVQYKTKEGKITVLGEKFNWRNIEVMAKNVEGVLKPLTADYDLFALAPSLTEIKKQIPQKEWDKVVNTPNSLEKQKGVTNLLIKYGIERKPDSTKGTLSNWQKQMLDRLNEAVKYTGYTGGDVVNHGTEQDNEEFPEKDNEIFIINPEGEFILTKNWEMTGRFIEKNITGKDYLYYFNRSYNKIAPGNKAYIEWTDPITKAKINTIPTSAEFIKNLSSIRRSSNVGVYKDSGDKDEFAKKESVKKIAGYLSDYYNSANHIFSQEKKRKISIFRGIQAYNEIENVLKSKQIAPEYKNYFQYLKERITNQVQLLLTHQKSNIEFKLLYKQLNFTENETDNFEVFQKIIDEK
The data set is described as follows: Inhibition of Bacillus anthracis edema factor by cell free assay. In a few lines:
as §1

Take `CCCCOc1cccc(-c2sc(N)nc2CCOCP(=O)(N[C@@H](Cc2ccccc2)C(=O)OC(C)C)N[C@@H](Cc2ccccc2)C(=O)OC(C)C)c1`: the Activity in data set [1] came out at 35%. What is called IC50 is the concentration that gives 50% inhibition. `CNC(=O)c1ccc(-c2sc(N)nc2CCOCP(=O)(O)OP(=O)(O)OP(=O)(O)O)cc1` had an IC50 in data set [2] of 0.0374 µM. As for `CC(C)OC(=O)[C@H](Cc1ccccc1)NP(=O)(COCCc1nc(N)sc1-c1ccccc1OCc1ccccc1)N[C@@H](Cc1ccccc1)C(=O)OC(C)C`, the IC50 in data set [3] is above 10 µM. The Activity in data set [1] is recorded as 115%. In the case of `CC(C)OC(=O)[C@H](Cc1ccccc1)NP(=O)(COCCc1nc(N)sc1-c1cccc(F)c1)N[C@@H](Cc1ccccc1)C(=O)OC(C)C`, the Activity in data set [1] is listed as 99%. On to `CC(C)Cc1sc(N)nc1-c1ccc(P(=O)(O)OP(=O)(O)OP(=O)(O)O)o1`, for which the values for the IC50 in data set [4] and in data set [2] were 5.06 µM and 16 µM, respectively. The matching figures for `Nc1nc(CCOCP(=O)(O)OP(=O)(O)OP(=O)(O)O)c(-c2ccccc2OCc2ccccc2)s1`: 7.81 µM and 0.184 µM. Take `CC(C)OC(=O)[C@H](Cc1ccccc1)NP(=O)(COCCc1csc(N)n1)N[C@@H](Cc1ccccc1)C(=O)OC(C)C`: in data set [3], the IC50 is above 10 µM. Besides, the Activity in data set [1] is 72%.

Consider `Nc1nc(CCOCP(=O)(O)OP(=O)(O)OP(=O)(O)O)c(-c2cccc(OCc3ccccc3)c2)s1`, for which the midpoint of inhibition in data set [2], the IC50, lay at 0.192 µM.

`CC(C)OC(=O)[C@H](Cc1ccccc1)NP(=O)(COCCc1nc(N)sc1-c1cccnc1)N[C@@H](Cc1ccccc1)C(=O)OC(C)C`: the IC50 in data set [3] came out at 2.62 µM. For the same compound, the Activity in data set [1] was determined as 99%.

Regarding `CC(C)Oc1ccc(-c2sc(N)nc2CCOCP(=O)(O)OP(=O)(O)OP(=O)(O)O)cc1`, the IC50 in data set [2] is 0.185 µM. In the case of `CC(C)Cc1sc(N)nc1-c1ccc(P(=O)(O)N[C@@H](Cc2ccccc2)C(=O)OC(C)C)o1`, the IC50 in data set [3] was 14.2 µM. The Activity in data set [1] was found to be 86%. Consider `CNC(=O)c1cccc(-c2sc(N)nc2CCOCP(=O)(N[C@@H](Cc2ccccc2)C(=O)OC(C)C)N[C@@H](Cc2ccccc2)C(=O)OC(C)C)c1`, for which the IC50 in data set [3] turned out to be 8.45 µM. Also, the Activity in data set [1] was found to be 106%. The compound `Nc1nc(CCOCP(=O)(O)OP(=O)(O)OP(=O)(O)O)c(-c2cccc(F)c2)s1` displayed an IC50 in data set [2] of 0.313 µM.

Regarding `CNC(=O)c1ccc(-c2sc(N)nc2CCOCP(=O)(N[C@@H](Cc2ccccc2)C(=O)OC(C)C)N[C@@H](Cc2ccccc2)C(=O)OC(C)C)cc1`, in data set [1], the Activity was determined as 99%. In the case of `CC(C)OC(=O)[C@H](Cc1ccccc1)NP(=O)(COCc1csc(N)n1)N[C@@H](Cc1ccccc1)C(=O)OC(C)C`, the IC50 in data set [3] was above 10 µM. In addition, the Activity in data set [1] amounted to 83%. For the compound `COc1ccc(-c2sc(N)nc2CCOCP(=O)(N[C@@H](Cc2ccccc2)C(=O)OC(C)C)N[C@@H](Cc2ccccc2)C(=O)OC(C)C)c(C)c1`, the IC50 in data set [3] is 1.16 µM. In data set [1], the Activity was found to be 57%.

Take `CNS(=O)(=O)c1cccc(-c2sc(N)nc2CCOCP(=O)(N[C@@H](Cc2ccccc2)C(=O)OC(C)C)N[C@@H](Cc2ccccc2)C(=O)OC(C)C)c1`: in data set [1], the Activity is reported as 99%. As for `CC(C)Cc1sc(N)nc1-c1ccc(P(=O)(NC(Cc2ccccc2)C(=O)OC(C)C)N[C@@H](Cc2ccccc2)C(=O)OC(C)C)o1` (stereo not given in full), in data set [3], the IC50 was 2.12 µM. In addition, the Activity in data set [1] was determined as 88%.

Take `CC(C)OC(=O)[C@H](Cc1ccccc1)NP(=O)(COCCc1nc(N)sc1-c1cccc(OCc2ccccc2)c1)N[C@@H](Cc1ccccc1)C(=O)OC(C)C`: the Activity in data set [1] came out at 72%. On the same count and under the same terms, then `CC(C)OC(=O)[C@H](Cc1ccccc1)NP(=O)(COCCc1nc(N)sc1-c1ccc(OC(C)C)cc1)N[C@@H](Cc1ccccc1)C(=O)OC(C)C`, with 81%. On to `CNS(=O)(=O)c1ccc(-c2sc(N)nc2CCOCP(=O)(N[C@@H](Cc2ccccc2)C(=O)OC(C)C)N[C@@H](Cc2ccccc2)C(=O)OC(C)C)cc1`, for which the IC50 in data set [3] is above 10 µM. The Activity in data set [1] was found to be 94%. The matching figures for `CC(C)OC(=O)[C@H](Cc1ccccc1)NP(=O)(COCCn1cnc2c(N)ncnc21)N[C@@H](Cc1ccccc1)C(=O)OC(C)C`: 0.15 µM and 93%. Turning to `CC(C)OC(=O)[C@H](Cc1ccccc1)NP(=O)(COCCc1nc(N)sc1-c1ccccc1)N[C@@H](Cc1ccccc1)C(=O)OC(C)C`, the Activity in data set [1] amounted to 112%. For the compound `CC(C)OC(=O)[C@H](Cc1ccccc1)NP(=O)(COCc1nc(N)sc1-c1ccccc1)N[C@@H](Cc1ccccc1)C(=O)OC(C)C`, the IC50 in data set [3] worked out at 4.68 µM. Also, the Activity in data set [1] was 54%.

On to `CC(C)OC(=O)[C@H](Cc1ccccc1)NP(=O)(COCCc1nc(N)sc1-c1cccc(OC(C)C)c1)N[C@@H](Cc1ccccc1)C(=O)OC(C)C`, for which, in data set [3], the IC50 was 1.72 µM. Further, the Activity in data set [1] came to 44%. As for `CC(C)OC(=O)[C@H](Cc1ccccc1)NP(=O)(COCCc1nc(N)sc1Sc1ccccc1)N[C@@H](Cc1ccccc1)C(=O)OC(C)C`, in data set [3], the IC50 was 0.93 µM. For the same compound, the Activity in data set [1] is listed as 36%. For `COc1cc(OC)cc(-c2sc(N)nc2CCOCP(=O)(N[C@@H](Cc2ccccc2)C(=O)OC(C)C)N[C@@H](Cc2ccccc2)C(=O)OC(C)C)c1` the same measures were 1.43 µM and 86%.

With `Nc1ncnc2c1ncn2CCOCP(=O)(O)OP(=O)(O)OP(=O)(O)O` [ADEFOVIR DIPHOSPHATE], the IC50 in data set [4] was determined as 0.036 µM; in data set [2], 0.0178 µM.
